Data set [1] has as its target Muscarinic acetylcholine receptor M3 (Homo sapiens, UniProt P20309). Put plainly: Activity at human muscarinic acetylcholine receptor subtype 3 expressed in CHO cells by calcium mobilization assay. In kind it is functional, cell-based. The procedure, abridged: (§1)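 Muscarinic subtype selectivity by fluorescence calcium mobilization in highly expressing CHO lines with similar receptor levels; Gi/o-coupled M2 and M4 cells co-transfected with chimeric Gqi5 to couple to Ca2+ mobilization. Read-outs are PAM EC50 and ACh max response. Mean ± SEM of at least three independent determinations.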

Data set [2] deals with T1, Muscarinic acetylcholine receptor M2 (Homo sapiens, UniProt P08172).
T1 sequence (P08172 whole entry): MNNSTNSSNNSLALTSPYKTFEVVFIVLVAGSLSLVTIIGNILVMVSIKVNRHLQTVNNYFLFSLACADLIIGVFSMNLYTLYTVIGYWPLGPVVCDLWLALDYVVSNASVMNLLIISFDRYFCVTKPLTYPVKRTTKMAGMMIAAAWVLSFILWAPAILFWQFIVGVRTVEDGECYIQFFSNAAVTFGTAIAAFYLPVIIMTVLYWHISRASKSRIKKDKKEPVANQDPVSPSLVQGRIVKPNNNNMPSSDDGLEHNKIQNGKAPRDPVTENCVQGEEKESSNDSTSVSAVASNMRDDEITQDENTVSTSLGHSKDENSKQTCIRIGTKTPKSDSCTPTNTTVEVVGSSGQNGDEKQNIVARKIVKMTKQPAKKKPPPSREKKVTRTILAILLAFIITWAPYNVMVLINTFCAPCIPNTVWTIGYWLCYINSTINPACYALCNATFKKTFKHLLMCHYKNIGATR
Briefly: Activity at human muscarinic acetylcholine receptor subtype 2 expressed in CHO cells co-transfected with chimeric Gqi5 by calcium mobilization assay. In kind it is functional, cell-based. The procedure, abridged:
as §1

For data set [3], the target named is T2, Muscarinic acetylcholine receptor M1 (Homo sapiens, UniProt P11229).
T2 sequence (P11229 whole entry): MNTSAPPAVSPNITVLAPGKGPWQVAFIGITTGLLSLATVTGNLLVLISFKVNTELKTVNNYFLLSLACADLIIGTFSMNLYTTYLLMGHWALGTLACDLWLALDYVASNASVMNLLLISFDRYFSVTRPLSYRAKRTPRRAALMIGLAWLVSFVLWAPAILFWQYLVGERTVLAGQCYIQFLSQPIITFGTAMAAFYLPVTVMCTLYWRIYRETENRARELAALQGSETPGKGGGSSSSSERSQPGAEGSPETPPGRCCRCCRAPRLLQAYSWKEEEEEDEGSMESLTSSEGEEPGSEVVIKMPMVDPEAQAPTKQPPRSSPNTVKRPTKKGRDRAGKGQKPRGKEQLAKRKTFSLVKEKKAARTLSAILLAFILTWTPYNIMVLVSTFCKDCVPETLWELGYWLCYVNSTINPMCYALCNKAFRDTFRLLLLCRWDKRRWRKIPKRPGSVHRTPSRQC
Briefly: Activity at human muscarinic acetylcholine receptor subtype 1 expressed in CHO cells by calcium mobilization assay. Format: functional, cell-based. The method in brief: as §1

Data set [4] has as its target Sigma non-opioid intracellular receptor 1 (Homo sapiens) (UniProt Q99720). Briefly: Displacement of radioligand from human sigma-1 receptor at 10 uM. The method in brief:
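Pan Labs lead profiling radioligand binding battery of 68 GPCRs, ion channels and transporters, with test compound present at 10 μM.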

Data set [5] can be described thus: Plasma clearance in Sprague-Dawley rat 1 mg/kg, iv administered as single dose by LC/MS/MS utilizing electrospray ionization method. In kind it is ADME, organism-based. On the set-up: dose 1 mg/kg, route intravenous.
The nature of data set [6]: Elimination half life in Sprague-Dawley rat 1 mg/kg, iv administered as single dose by LC/MS/MS utilizing electrospray ionization method. In kind it is ADME, organism-based. Also noted: dose 1 mg/kg, route intravenous. To be noted: in vivo, read-out: beta t1/2.
Data set [7] is described as follows: Volume of distribution at steady state in Sprague-Dawley rat 1 mg/kg, iv administered as single dose by LC/MS/MS utilizing electrospray ionization method. Format: ADME, organism-based. On the set-up: dose 1 mg/kg, route intravenous. To be noted: in vivo, read-out: Vdss.
A further data set relates to Rattus norvegicus. Briefly: Unbound brain-to-plasma concentration ratio in Sprague-Dawley rat 1 mg/kg, iv administered as single dose after 15 mins by LC/MS/MS utilizing electrospray ionization method. On the set-up: dose 1 mg/kg, route intravenous. Format: ADME, organism-based. The note with it: 0.25 h. The procedure, abridged:
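Male Sprague–Dawley rats (n = 3) dosed 1 mg/kg intravenously. Brain and plasma levels at 15 min after administration give Kp. Kp,uu is the unbound brain-plasma partition coefficient.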

The nature of data set [8]: Apparent permeability in human Caco2 cells. Format: ADME, cell-based. To be noted: caco-2.

Sequence of Sigma non-opioid intracellular receptor 1 (Homo sapiens) (Q99720 whole entry): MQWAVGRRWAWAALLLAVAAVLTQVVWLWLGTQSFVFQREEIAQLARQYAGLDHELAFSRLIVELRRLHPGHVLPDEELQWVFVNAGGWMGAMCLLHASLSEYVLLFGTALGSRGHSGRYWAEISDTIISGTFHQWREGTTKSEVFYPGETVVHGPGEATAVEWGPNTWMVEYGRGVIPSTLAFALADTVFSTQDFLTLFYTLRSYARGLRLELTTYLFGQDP
Sequence of Muscarinic acetylcholine receptor M3 (P20309 whole entry): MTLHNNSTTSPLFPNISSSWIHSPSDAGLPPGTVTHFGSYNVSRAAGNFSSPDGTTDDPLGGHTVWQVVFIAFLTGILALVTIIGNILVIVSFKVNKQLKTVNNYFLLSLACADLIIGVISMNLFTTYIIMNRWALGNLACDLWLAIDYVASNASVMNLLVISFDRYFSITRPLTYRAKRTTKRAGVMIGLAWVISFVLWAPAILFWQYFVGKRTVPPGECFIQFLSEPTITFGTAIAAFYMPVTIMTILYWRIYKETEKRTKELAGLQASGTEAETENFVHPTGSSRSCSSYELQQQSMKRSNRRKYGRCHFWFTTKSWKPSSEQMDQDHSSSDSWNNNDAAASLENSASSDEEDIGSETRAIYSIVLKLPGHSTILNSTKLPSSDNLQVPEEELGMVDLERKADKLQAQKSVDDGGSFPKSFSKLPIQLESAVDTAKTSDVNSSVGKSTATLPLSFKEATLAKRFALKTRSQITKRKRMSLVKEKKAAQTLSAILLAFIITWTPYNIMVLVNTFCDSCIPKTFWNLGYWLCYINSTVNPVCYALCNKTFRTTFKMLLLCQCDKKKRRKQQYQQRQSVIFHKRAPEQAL

For `CCN(Cc1ccccc1C(F)(F)F)C(=O)C1CCN(S(=O)(=O)c2ccc3[nH]ncc3c2)CC1`, the concentration for a half-maximal effect (EC50) is 2100 nM in [1], greater than 30 µM in [2] and 5.4 µM in data set [3]. In [4], this compound returned an inhibition of 53%. In data set [5], this compound returned a clearance of 66 mL/min/kg. Moreover, the half-life in data set [6] was 22 min. Moreover, in data set [7], the Vd was 1.6 L/kg. Further, in the data set on Rattus norvegicus, the “K(p,uu,brain)” value was 0.28. The Papp in [8] was found to be 2.5 ×10⁻⁵ cm/s.
